Laboratory results as given in ChEMBL document CHEMBL1799988, “Novel chalcone derivatives as potent Nrf2 activators in mice and human lung epithelial cells” (J Med Chem, 2011).
The source made the active and inactive calls. The calls are words filed in the database; no cut-off is given here.

Assays:
[1] = biological target: T1, Nuclear factor erythroid 2-related factor 2 (Homo sapiens) (UniProt Q16236); experiment: Induction of Nrf2-mediated GCLM gene expression in human BEAS2B cells at […] 24 hrs by RT-PCR analysis; type: functional, cell-based
T1 sequence (whole entry): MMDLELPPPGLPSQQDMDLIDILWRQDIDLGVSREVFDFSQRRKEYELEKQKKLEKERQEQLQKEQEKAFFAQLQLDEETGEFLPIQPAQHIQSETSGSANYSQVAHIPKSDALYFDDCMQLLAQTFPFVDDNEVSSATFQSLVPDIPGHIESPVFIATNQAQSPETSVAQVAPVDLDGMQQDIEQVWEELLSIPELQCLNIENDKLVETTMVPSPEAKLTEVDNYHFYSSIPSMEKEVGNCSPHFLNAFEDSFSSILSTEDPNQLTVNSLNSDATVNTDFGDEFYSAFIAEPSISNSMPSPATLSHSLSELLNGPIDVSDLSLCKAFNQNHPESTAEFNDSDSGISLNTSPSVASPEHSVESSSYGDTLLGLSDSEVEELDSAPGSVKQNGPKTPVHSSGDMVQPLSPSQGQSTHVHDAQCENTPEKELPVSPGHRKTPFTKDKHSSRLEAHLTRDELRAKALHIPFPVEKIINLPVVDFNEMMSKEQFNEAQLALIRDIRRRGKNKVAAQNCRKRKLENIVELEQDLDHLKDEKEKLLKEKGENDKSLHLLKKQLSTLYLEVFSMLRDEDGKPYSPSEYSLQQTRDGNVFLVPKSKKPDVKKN
In short: (§1)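 Beas-2B cells co-incubated with 10 µM compound with or without N-acetylcysteine (10 mM); cells harvested 24 h later. GCLM, NQO1 and HO-1 mRNA quantified by TaqMan qRT-PCR, normalized to β-actin. Representative of 3 independent experiments, triplicate wells.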

[2] = biological target: T1, Nuclear factor erythroid 2-related factor 2 (Homo sapiens); experiment: Induction of Nrf2-mediated HO1 gene expression in human BEAS2B cells at […] 24 hrs by RT-PCR analysis; type: functional, cell-based; in short: as §1
[3] = biological target: T1, Nuclear factor erythroid 2-related factor 2 (Homo sapiens); experiment: Induction of Nrf2-mediated NQO1 gene expression in human BEAS2B cells at […] 24 hrs by RT-PCR analysis; type: functional, cell-based; in short: as §1
[4] = Cytotoxicity against human BEAS2B cells assessed as cell viability after 24 hrs by MTT assay; type: cell-based, BEAS-2B; design: concentration or dose not given beside the values; settings: read-out: Activity
In short: (§2)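 Beas-2B cells treated with compound or DMSO vehicle (0.1%) for 24 h; MTT (5 mg/ml in serum-free medium) added for the last 4 h, formazan dissolved in DMSO after PBS wash, absorbance read at 570 nm. Viability also checked by trypan blue exclusion.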

[5] = biological target: T1, Nuclear factor erythroid 2-related factor 2 (Homo sapiens); experiment: Induction of Nrf2-mediated NQO1 gene expression in human BEAS2B cells at 10 uM after 16 hrs by RT-PCR analysis relative to untreated control; type: functional, cell-based
In short: (§3)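 Beas-2B cells (DMEM:F12, 10% FBS) plated 24 h, then exposed to 10 µM compound in DMSO (final ≤0.1%) for 16 h; sulforaphane as positive control. Total RNA extracted, reverse transcribed with random hexamers, GCLM and NQO1 mRNA quantified by TaqMan qRT-PCR, fold change vs DMSO. Representative of 3 independent experiments, quadruplicate wells.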

[6] = system: Mus musculus; experiment: Induction of Nrf2-mediated NQO1 gene expression in small intestine of C57BL/6 mouse at 50 mg/kg, po administered as single dose measured after 24 hrs by RT-PCR analysis related to control; type: functional
In short: (§4)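 Male C57BL/6 mice (7 weeks, AIN 76A diet; n=4) given a single 50 mg/kg oral gavage of compound, sulforaphane, or vehicle (10% DMSO + 10% Cremophor EL + 80% PBS). Small intestine harvested 24 h later; GCLM and NQO1 mRNA measured by TaqMan qRT-PCR with β-actin normalization.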

[7] = biological target: T1, Nuclear factor erythroid 2-related factor 2 (Homo sapiens); experiment: Induction of Nrf2-mediated GCLM gene expression in human BEAS2B cells at 10 uM after 16 hrs by RT-PCR analysis relative to untreated control; type: functional, cell-based; in short: as §3
[8] = system: Mus musculus; experiment: Induction of Nrf2-mediated GCLM gene expression in small intestine of C57BL/6 mouse at 50 mg/kg, po administered as single dose measured after 24 hrs by RT-PCR analysis related to control; type: functional; in short: as §4
[9] = biological target: T1, Nuclear factor erythroid 2-related factor 2 (Homo sapiens); experiment: Induction of Nrf2-mediated HO1 mRNA expression in human BEAS2B cells after 24 hrs by RT-PCR analysis; type: functional, cell-based
In short: (§5)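 Beas-2B cells exposed for 24 h to 2.5, 5, 10 or 20 µM compound in DMSO (final ≤0.1%), sulforaphane as comparator. GCLM, NQO1 and HO1 mRNA measured by TaqMan qRT-PCR, normalized to β-actin. Representative of 3 independent experiments, triplicate wells.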

[10] = biological target: T1, Nuclear factor erythroid 2-related factor 2 (Homo sapiens); experiment: Induction of Nrf2-mediated GCLM mRNA expression in human BEAS2B cells at 10 uM after 48 hrs by RT-PCR analysis; type: functional, cell-based
In short: (§6)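 Time course in Beas-2B cells at 10 µM compound: GCLM, NQO1 and HO-1 mRNA measured 6, 12, 24 and 48 h after treatment by TaqMan qRT-PCR, β-actin normalization. Representative of 3 independent experiments, triplicate wells.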

[11] = biological target: T1, Nuclear factor erythroid 2-related factor 2 (Homo sapiens); experiment: Induction of Nrf2-mediated HO1 mRNA expression in human BEAS2B cells at 10 uM after 24 hrs by RT-PCR analysis relative to sulforaphane; type: functional, cell-based
[12] = biological target: T1, Nuclear factor erythroid 2-related factor 2 (Homo sapiens); experiment: Induction of Nrf2-mediated NQO1 mRNA expression in human BEAS2B cells after 24 hrs by RT-PCR analysis; type: functional, cell-based; in short: as §5
[13] = biological target: T1, Nuclear factor erythroid 2-related factor 2 (Homo sapiens); experiment: Induction of Nrf2-mediated HO1 gene expression in human BEAS2B cells at 10 uM after 24 hrs by RT-PCR analysis in presence of 10 mM N-acetylcysteine; type: functional, cell-based; in short: as §1
[14] = system: Mus musculus; experiment: Induction of Nrf2-mediated GCLM gene expression in small intestine of C57BL/6 mouse at 50 mg/kg, po administered as single dose measured after 24 hrs by RT-PCR analysis related to sulforaphane; type: functional; in short: as §4
[15] = Cytotoxicity against human BEAS2B cells assessed as cell viability at 20 uM after 24 hrs by MTT assay relative to sulforaphane; type: cell-based; settings: beas-2b; in short: as §2
[16] = biological target: T1, Nuclear factor erythroid 2-related factor 2 (Homo sapiens); experiment: Induction of Nrf2-mediated GCLM mRNA expression in human BEAS2B cells at 10 uM after 6 hrs by RT-PCR analysis; type: functional, cell-based; in short: as §6
[17] = biological target: T1, Nuclear factor erythroid 2-related factor 2 (Homo sapiens); experiment: Induction of Nrf2-mediated NQO1 mRNA expression in human BEAS2B cells at 10 uM after 24 hrs by RT-PCR analysis relative to sulforaphane; type: functional, cell-based
[18] = biological target: T1, Nuclear factor erythroid 2-related factor 2 (Homo sapiens); experiment: Induction of Nrf2-mediated NQO1 gene expression in human BEAS2B cells at 10 uM after 24 hrs by RT-PCR analysis in presence of 10 mM N-acetylcysteine; type: functional, cell-based; in short: as §1
[19] = biological target: T1, Nuclear factor erythroid 2-related factor 2 (Homo sapiens); experiment: Induction of Nrf2-mediated NQO1 gene expression in human BEAS2B cells overexpressing ARE luciferase reporter plasmid after 16 hrs by chemiluminescence assay; type: functional, cell-based
In short: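 Beas-2B cells stably transfected with NQO1-ARE luciferase reporter (blasticidin 6 µg/ml selection) seeded at 10,000 cells/well for 16 h, then exposed to graded compound concentrations or DMSO for 16 h. Luciferase activity read by chemiluminescence as relative luminescence intensity. Representative of 3 independent experiments, quadruplicate wells.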

[20] = biological target: T1, Nuclear factor erythroid 2-related factor 2 (Homo sapiens); experiment: Induction of Nrf2-mediated HO1 mRNA expression in human BEAS2B cells at 10 uM after 48 hrs by RT-PCR analysis relative to sulforaphane; type: functional, cell-based; in short: as §6
[21] = biological target: T1, Nuclear factor erythroid 2-related factor 2 (Homo sapiens); experiment: Induction of Nrf2-mediated HO1 mRNA expression in human BEAS2B cells at 10 uM after 6 hrs by RT-PCR analysis relative to sulforaphane; type: functional, cell-based; in short: as §6
[22] = system: Mus musculus; experiment: Induction of Nrf2-mediated NQO1 gene expression in small intestine of C57BL/6 mouse at 50 mg/kg, po administered as single dose measured after 24 hrs by RT-PCR analysis related to sulforaphane; type: functional; in short: as §4
[23] = biological target: T1, Nuclear factor erythroid 2-related factor 2 (Homo sapiens); experiment: Induction of Nrf2-mediated GCLM gene expression in human BEAS2B cells at 10 uM after 24 hrs by RT-PCR analysis in presence of 10 mM N-acetylcysteine; type: functional, cell-based; in short: as §1
[24] = biological target: T1, Nuclear factor erythroid 2-related factor 2 (Homo sapiens); experiment: Induction of Nrf2-mediated NQO1 mRNA expression in human BEAS2B cells at 10 uM after 48 hrs by RT-PCR analysis relative to sulforaphane; type: functional, cell-based; in short: as §6
[25] = biological target: T1, Nuclear factor erythroid 2-related factor 2 (Homo sapiens); experiment: Induction of Nrf2-mediated NQO1 mRNA expression in human BEAS2B cells at 20 uM after 24 hrs by RT-PCR analysis
[26] = biological target: T1, Nuclear factor erythroid 2-related factor 2 (Homo sapiens); experiment: Induction of Nrf2-mediated GCLM mRNA expression in human BEAS2B cells at 20 uM after 24 hrs by RT-PCR analysis; type: functional, cell-based; in short: as §5
[27] = biological target: T1, Nuclear factor erythroid 2-related factor 2 (Homo sapiens); experiment: Induction of Nrf2-mediated GCLM mRNA expression in human BEAS2B cells after 24 hrs by RT-PCR analysis; type: functional, cell-based; in short: as §5

Q: What does the source list for `CC(=O)N[C@@H](CS)C(=O)O`?
A: Activity [1]: inactive; Activity [2]: inactive; Activity [3]: inactive

Q: Which results are given for `COc1cccc(C(=O)/C=C/c2ccccc2C(F)(F)F)c1`?
A: viability at 24 h [4]: 96.6%; fold change (FC) [5]: 4.3; Activity [6]: Active; fold change (FC) [7]: 5.6; Activity [8]: Active

Q: What does the source list for `COc1cc(OC)c(C(=O)/C=C/c2ccccc2C(F)(F)F)c(OC)c1`?
A: viability at 24 h [4]: 145%; fold change (FC) [5]: 4.3; Activity [6]: Active; fold change (FC) [7]: 4.4; Activity [8]: Active

Q: Which viability at 24 h [4] does the source give for `COc1cccc(OC)c1C(=O)/C=C/c1ccccc1C(F)(F)F` here?
A: 101%

Q: And the fold change (FC) [5]?
A: 5.3

Q: What about the Activity [6] of the same molecule?
A: Active

Q: And the fold change (FC) [7]?
A: 5.7

Q: What about the Activity [8] of the same molecule?
A: Active

Q: Which Activity [9] does the source give for `COc1ccccc1C(=O)/C=C/c1ccccc1C(F)(F)F` here?
A: Dose-dependent effect

Q: And the Activity [10]?
A: inactive

Q: What about the fold change (FC) [11] of the same molecule?
A: 6

Q: What about the Activity [12] of the same molecule?
A: Dose-dependent effect

Q: What about the viability at 24 h [4] of the same molecule?
A: 101%

Q: And the Activity [13]?
A: Active

Q: And the fold change (FC) [14]?
A: 3

Q: What about the Activity [15] of the same molecule?
A: Non-toxic

Q: What about the fold change (FC) [5] of the same molecule?
A: 4.6

Q: And the fold change (FC) [16]?
A: 7

Q: What about the Activity [17] of the same molecule?
A: Active

Q: What about the Activity [18] of the same molecule?
A: Active

Q: What about the Activity [19] of the same molecule?
A: Dose-dependent effect

Q: And the Activity [20]?
A: inactive

Q: What about the fold change (FC) [6] of the same molecule?
A: 10

Q: What about the fold change (FC) [21] of the same molecule?
A: 150

Q: And the “fold change (FC)” value [22]?
A: 5

Q: What about the Activity [23] of the same molecule?
A: Active

Q: What about the Activity [24] of the same molecule?
A: Active

Q: And the fold change (FC) [25]?
A: 10

Q: And the fold change (FC) [26]?
A: 5

Q: What about the fold change (FC) [7] of the same molecule?
A: 4.5

Q: And the Activity [27]?
A: Dose-dependent effect

Q: What about the “fold change (FC)” value [8] of the same molecule?
A: 6

Q: With `COc1ccc(C(=O)/C=C/c2ccccc2C(F)(F)F)c(OC)c1` as the molecule, how does the viability at 24 h [4] read?
A: 105%

Q: What about the fold change (FC) [5] of the same molecule?
A: 4.5

Q: And the Activity [6]?
A: Active

Q: And the fold change (FC) [7]?
A: 5.4

Q: And the Activity [8]?
A: Active
